Assay results as given in ChEMBL document CHEMBL3259663, “3-Amido-3-aryl-piperidines: A Novel Class of Potent, Selective, and Orally Active GlyT1 Inhibitors” (ACS Med Chem Lett, 2014).

Key:
[1] = Ratio of drug level from brain to plasma rat at 10 mg/kg, po; type: ADME, organism-based; parameters: dose 10 mg/kg, route oral; details: brain and plasma, read-out: BPR
In short: (§1)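 Rat striatal microdialysis after a 10 mg/kg oral dose. Extracellular glycine measured as fold over basal levels, with sampling stopped at 3 h. Plasma and brain exposures determined at 3 h post-dose. n = 6.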

[2] = Octanol-phosphate buffer partition coefficient, log D of the compound at pH 7.4; type: physicochemical
In short: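 Distribution coefficient measured between 1-octanol and phosphate buffer at pH 7.4.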

Brain = test: Effect on brain glycine level in rat striatum at 10 mg/kg, po; type: functional; in short: as §1
[3] = Genotoxicity in micronucleus (unknown origin) by MNT test
[4] = Intrinsic clearance in mouse liver microsomes; type: ADME; details: read-out: CLH
[5] = biological target: T1, Sodium- and chloride-dependent glycine transporter 1 (Homo sapiens, UniProt P48067); test: Inhibition of human GlyT1 expressed in cells assessed as [3H]glycine uptake; type: cell-based
T1 sequence (P48067 whole entry): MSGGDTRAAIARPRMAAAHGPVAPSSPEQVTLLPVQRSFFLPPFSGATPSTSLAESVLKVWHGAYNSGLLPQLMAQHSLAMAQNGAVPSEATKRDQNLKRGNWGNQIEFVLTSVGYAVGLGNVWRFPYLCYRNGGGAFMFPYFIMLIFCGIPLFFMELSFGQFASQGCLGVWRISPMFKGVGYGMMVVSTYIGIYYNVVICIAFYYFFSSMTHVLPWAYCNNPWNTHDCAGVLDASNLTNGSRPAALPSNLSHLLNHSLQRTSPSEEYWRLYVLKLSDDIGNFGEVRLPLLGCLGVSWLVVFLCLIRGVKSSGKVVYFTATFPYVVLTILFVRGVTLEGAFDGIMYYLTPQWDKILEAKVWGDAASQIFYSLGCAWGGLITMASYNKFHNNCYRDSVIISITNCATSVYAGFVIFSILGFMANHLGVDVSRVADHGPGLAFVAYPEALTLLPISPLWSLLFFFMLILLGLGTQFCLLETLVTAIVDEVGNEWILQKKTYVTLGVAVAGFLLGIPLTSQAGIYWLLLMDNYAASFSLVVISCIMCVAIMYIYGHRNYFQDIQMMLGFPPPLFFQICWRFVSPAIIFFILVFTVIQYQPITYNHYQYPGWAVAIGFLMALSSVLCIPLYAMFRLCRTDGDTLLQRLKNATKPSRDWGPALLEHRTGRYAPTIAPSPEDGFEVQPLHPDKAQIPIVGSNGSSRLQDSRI
In short: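 [³H]-glycine uptake inhibition in cells transfected with human GlyT1. EC₅₀ values are the average of at least two independent experiments.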

[6] = biological target: T2, Sodium- and chloride-dependent glycine transporter 2 (Homo sapiens, UniProt Q9Y345); test: Inhibition of human GlyT2 expressed in cells assessed as [3H]glycine uptake; type: cell-based
T2 sequence (Q9Y345 whole entry): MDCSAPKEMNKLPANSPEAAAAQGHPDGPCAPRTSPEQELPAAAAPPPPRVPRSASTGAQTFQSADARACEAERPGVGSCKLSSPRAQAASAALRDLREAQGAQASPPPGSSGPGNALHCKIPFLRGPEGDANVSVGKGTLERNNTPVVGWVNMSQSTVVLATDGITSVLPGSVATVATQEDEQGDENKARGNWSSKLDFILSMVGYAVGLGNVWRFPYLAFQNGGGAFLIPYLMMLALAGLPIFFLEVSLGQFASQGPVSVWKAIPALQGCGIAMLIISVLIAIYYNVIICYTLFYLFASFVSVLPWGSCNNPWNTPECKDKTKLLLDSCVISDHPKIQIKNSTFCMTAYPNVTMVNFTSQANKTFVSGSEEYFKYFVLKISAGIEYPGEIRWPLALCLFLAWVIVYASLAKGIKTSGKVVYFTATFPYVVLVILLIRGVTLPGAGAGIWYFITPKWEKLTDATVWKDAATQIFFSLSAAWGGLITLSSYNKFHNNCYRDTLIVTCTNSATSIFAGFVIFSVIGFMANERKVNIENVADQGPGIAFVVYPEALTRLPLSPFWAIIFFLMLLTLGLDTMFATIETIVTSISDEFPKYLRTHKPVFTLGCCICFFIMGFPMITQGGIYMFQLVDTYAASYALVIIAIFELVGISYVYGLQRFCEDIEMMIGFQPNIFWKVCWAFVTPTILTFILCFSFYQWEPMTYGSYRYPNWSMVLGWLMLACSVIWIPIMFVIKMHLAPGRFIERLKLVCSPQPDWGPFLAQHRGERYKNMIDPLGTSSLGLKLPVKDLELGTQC

[7] = Volume of distribution at steady state in mouse at 1.7 mg/kg, iv; type: ADME, organism-based; parameters: dose 1.7 mg/kg, route intravenous; details: in vivo, read-out: Vdss
In short: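 Mouse PK, single iv dose of 1.7 mg/kg. Values are the average of two independent experiments.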

Kp [1]: 0.08
logD [2]: 3.12
microsomal CLint [4]: 54 µL/min/mg
EC50 [5]: 0.01 µM
EC50 [6]: 15 µM
Vd [7]: 8 L/kg
SMILES: COc1cc(C(F)(F)F)cc(SC)c1C(=O)N[C@@]1(c2ccccc2)CCCN(C)C1
Activity (Brain): 60 ng/mL
Activity [3]: Non-toxic
